Bioassay records deposited in PubChem by Johns Hopkins Ion Channel Center.
Sampled rows, rich in hits. Any-hit rate of the full collection: about 3.7%.
hERG rescue: hERG (human) protection from proarrhythmic block; Q12809; CHO-hERG, FluxOR thallium flux, dofetilide IC70 present; activation (rescue from dofetilide block), less the hit threshold, % at 10 µM; 0.51% of 310,000 active;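 active means activation above the mean of controls blocked by dofetilide plus 5 SD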;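 further: thallium influx through hERG after potassium depolarization seen as dye fluorescence rise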
KCNK9 block: human KCNK9 channel inhibition; Q9NPC2; HEK293 KCNK9, FluxOR thallium flux fluorescence; active compounds read low; B-score at 10 µM; 1.2% of 310,000 active;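 active means ratio B-score over 3 SD below the library mean, with starting fluorescence within 5 SD of its mean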;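 further: negative B-score means less thallium flux so channel inhibition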
KCNQ1 pot: potentiates or activates the human KCNQ1 potassium channel | 0.35% of 310,000 active | CHO-K1 KCNQ1, thallium flux FluxOR fluorescence; active compounds read high | B-score at 10 µM;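 active means fluorescence ratio B-score, a plate-corrected score, at least three library SD, with initial intensity B-score within 5 SD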
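Medium – assay buffer, equal DMSO in all wells · Material – CHO-K1 cell line with stable KCNQ1 potassium channel expression · Signal – kinetic FluxOR thallium fluorescence, 10-s 1-Hz baseline, 110-s post-stimulus read · Compound – single concentration per compound, DMSO matched to controls · Schedule – 37 °C overnight plating, 90-min dark dye load, 20-min compound pretreatment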
KCNK3 inh: human KCNK3 channel inhibition, primary screen; 0.84% of 340,000 active; AID 602410; B-score at 10 µM; CHO-KCNK3 thallium flux, FluxOR fluorescence; active compounds read low;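 active means B-score under library mean minus 4 SD, starting fluorescence ratio at most library mean plus 5 SD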;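 further: more negative B-score means stronger inhibition of thallium flux through KCNK3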
Kir21 block: blocks the mouse Kir2.1 inward-rectifier potassium channel; B-score at 10 µM; HEK293-Kir2.1, FluxOR thallium flux fluorescence; active compounds read low; 0.85% of 310,000 active;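 active means fluorescence ratio B-score at or below minus 3 SD of library scores, with starting-brightness B-score within 2 SD, cut at about -4.2 in these data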;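 further: channel flux triggered by added potassium and thallium sulfate stimulus; B-score of peak minus minimum fluorescence over baseline after thallium stimulus; more negative B-score means stronger Kir2.1 block with less thallium influx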
Target sequence (P35561 whole entry, looked up): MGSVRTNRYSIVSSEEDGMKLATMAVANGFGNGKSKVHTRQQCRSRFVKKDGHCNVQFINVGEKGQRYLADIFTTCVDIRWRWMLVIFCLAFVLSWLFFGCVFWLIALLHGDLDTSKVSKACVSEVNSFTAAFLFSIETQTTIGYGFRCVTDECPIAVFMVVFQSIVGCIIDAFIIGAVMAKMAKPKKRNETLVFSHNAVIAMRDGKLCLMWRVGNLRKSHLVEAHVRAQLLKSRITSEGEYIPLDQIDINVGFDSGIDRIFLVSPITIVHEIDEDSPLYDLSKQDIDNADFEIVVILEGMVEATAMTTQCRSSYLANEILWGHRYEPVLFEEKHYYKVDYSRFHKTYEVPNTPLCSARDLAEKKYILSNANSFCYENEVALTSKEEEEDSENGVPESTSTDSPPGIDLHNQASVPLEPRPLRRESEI
KCNQ1 block: human KCNQ1 channel inhibition | CHO-K1 KCNQ1, FluxOR thallium flux fluorescence; active compounds read high | B-score at 10 µM | 1.3% of 310,000 active;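 active means compounds whose thallium flux B-score, printed positive for inhibition, exceeds three library SD while starting fluorescence stays within three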;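 further: channel opened by potassium depolarization with thallium stimulus after 20 min compound exposure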
KCNK3 confirm: confirmation of human KCNK3 two-pore domain potassium channel inhibitors | shares compounds with KCNK3 inh | 99% of 2,400 active | ratio percent of control, % at 10 µM | CHO-KCNK3 thallium flux, FluxOR fluorescence; 0% buffer, 100% carvedilol maximal block;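 active means ratio percent of control, averaged over triplicates, above buffer control mean plus 5 SD, cut at about 64% in these data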;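 further: ratio is the fluorescence rise from min to max over baseline after thallium stimulus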
KCNK3 noninduced: counter-screen for KCNK3 inhibitors: effect in non-induced cells | non-induced KCNK3 parental cells, FluxOR thallium flux; active compounds read low | 40% of 2,400 active | AID 651747 | shares compounds with KCNK3 inh | thallium flux ratio (lower = more inhibition) at 10 µM;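 active means thallium flux ratio, averaged over three wells, more than 5 SD below the buffer control mean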;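 further: host cells are CHO cells without KCNK3 induction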
Numbers stand for hits; – = inactive; · = not tested or not shown.

SMILES | hERG rescue | KCNK9 block | KCNQ1 pot | KCNK3 inh | Kir21 block | KCNQ1 block | KCNK3 confirm | KCNK3 noninduced
CN1CCN(S(=O)(=O)c2cccs2)CC1 | – | – | – | – | – | – | · | ·
CCN(CC)c1nc(-c2ccc(C(=O)NN)cc2)nc(-c2ccc(C(=O)NN)cc2)n1 | – | – | – | -8.82 | – | – | 52.3 | –
COc1ccc(OC)c(/C=N/Nc2nc(C)cc(=O)[nH]2)c1 | – | – | – | – | – | – | · | ·
COc1cccc(-c2nc(CCl)cs2)c1OC | – | – | – | – | – | – | · | ·
Cc1ccccc1OCC(O)Cn1c2ccccc2c2ccccc21 (stereo not drawn) | – | -6.7 | – | -9.7 | – | – | 131 | 0.13
CCOC(=O)c1c(-c2cccc([N+](=O)[O-])c2)csc1NC(=O)C1CCCCC1 | – | – | – | – | – | – | · | ·
COc1ccc(Br)cc1CNC(=O)c1ccc2c(c1)N(C)CCS2 | – | – | – | -10.3 | – | – | 106.0 | –
Nc1ncnc2c1c(-c1ccc(Oc3ccccc3)cc1)cn2C1CCCC1 | · | · | · | -12 | · | · | 115 | –
COc1ccc(N(CC(C)C)S(=O)(=O)c2nnc(NC(=O)c3ccco3)s2)cc1 | – | – | – | – | – | – | · | ·
COc1ccc(C)cc1NS(=O)(=O)c1cn(C)nc1C | – | – | – | – | – | – | · | ·
O=C(CNC(=O)c1ccco1)Nc1ccncc1 | – | – | – | – | – | – | · | ·
Cn1c(-c2ccc([N+](=O)[O-])cc2)nc2ccccc21 | – | – | – | – | – | – | · | ·
COc1ccccc1NC(=O)C(C)OC(=O)Cc1ccsc1 (stereo not drawn) | · | · | · | – | · | · | · | ·
Cc1cccc(NC(=O)NC2CCCc3ccccc32)c1 (stereo not drawn) | – | – | – | -9.44 | – | – | 121.0 | 0.141
CC(=O)N1N=C2/C(=C/c3ccccc3)CCCC2C1c1ccccc1 (stereo not drawn) | – | – | – | -9.64 | – | – | 103.3 | –
Cc1ccc(Cl)cc1NS(=O)(=O)c1ccccc1 | · | · | · | – | · | · | · | ·
CCOC(=O)CSc1nc2ccccc2c(=O)n1CC1CCCC1 | – | – | – | -11.4 | – | – | 116.0 | 0.146
COc1cccc(NC(=O)CCCCCn2nnc3ccccc3c2=O)c1 | – | – | – | – | – | – | · | ·
CN(C)C(=O)c1nc2ccc(Cl)cn2c1CN1CCCC(OCc2cccnc2)C1 (stereo not drawn) | – | – | – | – | – | – | · | ·
Cc1noc(NS(=O)(=O)c2ccc(NC(=O)C(Cl)(Cl)Cl)cc2)c1C | – | – | – | – | – | – | · | ·
CC1=CC(C)(C)NC(=S)N1c1ccc(C)c(C)c1 | – | – | – | – | – | – | · | ·
COc1cc(OC)c(C2C(C#N)=C(C)NC(C)=C2C#N)c(C(=O)O)c1 | – | – | – | – | – | – | · | ·
Cc1sc(NC(=O)c2ccco2)nc1-c1ccc2c(c1)CC(C)N2C(=O)C1CC1 (stereo not drawn) | – | – | – | -9.43 | – | 6 | 101.3 | –
O=C(COc1ccc(Br)cc1CNCCc1ccccc1)NCc1ccccc1 | – | – | – | -11.2 | – | 7 | 102.0 | –
CCOc1cc(/C=N/NC(=O)C(=O)NC)cc(Br)c1O | – | – | – | – | – | – | · | ·
SMILES | hERG rescue | KCNK9 block | KCNQ1 pot | KCNK3 inh | Kir21 block | KCNQ1 block | KCNK3 confirm | KCNK3 noninduced
C/C(=N\Nc1ccc2nncn2n1)c1ccc(Br)s1 | – | – | – | – | – | – | · | ·
Cc1ccc(SCCNC(=O)/C=C/c2ccccc2Cl)cc1 | – | – | – | -14.4 | – | – | 122.7 | 0.129
CCOC(=O)c1c(CSCc2ccccc2)oc2ccc(O)c(CN(C)C)c12 | – | – | – | -9.28 | – | – | 122.7 | –
CCn1c2ccccc2c2cc(NC(=O)c3ccco3)ccc21 | – | – | – | -9.5 | – | – | 114 | –
CCCCNC(=S)N1CCN(C(c2ccccc2)c2ccccc2)CC1 | – | -6.8 | – | -11 | – | – | 93 | 0.11
COc1ccc(Sc2ccc(NC(=O)c3ccccc3Cl)cc2C#N)cc1 | – | – | – | -11.6 | – | – | 105.7 | 0.146
Cn1cccc1C1C=C(c2ccc(C(C)(C)C)cc2)Nc2ncnn21 (stereo not drawn) | – | – | – | -9.14 | – | – | 110.7 | –
COc1ccc(N2CCN(C(=O)Cc3cccs3)CC2)cc1 | – | – | – | -9.5 | – | – | 75 | –
CCOc1cccc(OCCOc2ccccc2[N+](=O)[O-])c1 | – | -7.2 | – | -8.7 | – | – | 110 | –
Cc1ncc(CO)c(/C=N/NC(=O)c2ccc(O)cc2)c1O | – | – | – | – | – | – | · | ·
CCO/N=C(\C)c1c(O)c2ccccc2n(C)c1=O | – | – | – | – | – | – | · | ·
O=C(COc1ccc(Cl)cc1)Nc1nc(-c2cccs2)cs1 | – | – | – | -9.3 | – | – | 127 | 0.15
Cc1ccc(NC(=O)c2cc(C)nc3ccccc23)c(Br)c1 | – | -7.99 | – | -10.2 | – | – | 94.0 | –
CCN1CCN(C(=O)c2cc3nc(-c4ccccc4)cc(C(F)(F)F)n3n2)CC1 | – | – | – | -8.7 | – | – | – | –
COc1cccc(/C=N/N2C(=O)CSC2=S)c1O | – | – | – | – | – | – | · | ·
COc1ccc(C(=O)Nc2ccccc2C(N)=O)cc1 | – | – | – | – | – | – | · | ·
CC1(C)Cc2cccc(C(=O)NC3CCN(Cc4ccccc4)CC3)c2O1 | – | – | – | -8.84 | – | – | 114.0 | –
CCOc1cc(CNCCc2ccc(S(N)(=O)=O)cc2)cc(Cl)c1OCc1ccccc1 | – | – | – | – | – | – | · | ·
Cc1ccc(NC(=O)c2ccc(F)cc2)cc1S(=O)(=O)N1CCCCCC1 | – | – | – | -10.8 | – | – | 101.0 | –
CC(=O)C1=C(C)NC(SCC(=O)c2ccc(Cl)c(Cl)c2)=C(C#N)C1c1ccco1 (stereo not drawn) | – | -7.8 | – | -11 | – | – | 125 | 0.16
Cc1oc2ccc(O)c(CN(C)C)c2c1C(=O)c1ccccc1 | – | – | – | – | – | – | · | ·
C(=NN=C(NN=Cc1cccs1)NN=Cc1cccs1)c1cccs1 | · | · | · | -15.3 | · | · | 123.3 | –
CC1CCc2ccccc2N1C(=O)c1cccs1 (stereo not drawn) | – | – | – | -8.91 | – | – | 69.0 | –
O=S(=O)(c1cccc(COc2c(Cl)cccc2Cl)c1)N1CCOCC1 | – | – | – | -9.5 | – | – | 120 | –
